S1P3 ag = human S1P3 receptor agonists, primary screen, cell-based, primary and confirmation, NFAT-BLA reporter | Sphingosine 1-phosphate receptor 3 (Homo sapiens), Q99500 | 60,000 compounds, 0.1% hits | activation, % at 4.5 µM | AID 373, 2006 | S1P3 NFAT-BLA reporter cells, agonism, FRET ratio; relative to 1 µM S1P, basal subtracted;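 active means activation above the screen-wide mean plus 3 SD, cut at about 4.5% in these data, passing the limit was not always enough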
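Assay system: CHO cells stably expressing human S1P3, Gα16 and NFAT-β-lactamase reporter. Timing: overnight plating, 4 h compound 37 °C, 2 h substrate RT. Signal: β-lactamase FRET emission ratio 460/535 nm. Measure: percent activation versus median 1 µM S1P response, basal-subtracted, per plate. Repeats: primary screen single test, confirmation screen in triplicate.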
5-HT1A blocker = human 5-HT1a receptor antagonists, primary screen, cell-based, CHO, Ga15 NFAT-bla reporter; inhibition, % at 10 µM; 5-hydroxytryptamine receptor 1A (Homo sapiens), P08908; CHO 5-HT1a Ga15 NFAT-bla reporter, antagonist mode; 62,000 compounds, 0.68% hits;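 active means inhibition above the mean of all tested compounds plus 3 SD, cut at about 43% in these data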;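 further: receptor stimulated by 5-CT agonist at 100 nM near EC80; beta-lactamase reporter measured by ratiometric fluorescence of a cleavable substrate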
5HT1E antag = 5-HT1E receptor antagonists, primary screen, cell-based, HTS | inhibition, % at 6 µM | 65,000 compounds, 0.99% hits | CHO 5-HT1E Ga15 NFAT-bla reporter, FRET, antagonist | AID 571, 2007 | 5-hydroxytryptamine receptor 1E (Homo sapiens), P28566;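 active means inhibition above a set limit, the mean inhibition across every tested compound plus 3 SD, cut at about 29% in these data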;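 further: signal is the 460 over 535 nm emission ratio of beta-lactamase substrate; 0% = agonist plus DMSO wells and 100% = wells without agonist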
Target sequence (P28566 whole entry, looked up): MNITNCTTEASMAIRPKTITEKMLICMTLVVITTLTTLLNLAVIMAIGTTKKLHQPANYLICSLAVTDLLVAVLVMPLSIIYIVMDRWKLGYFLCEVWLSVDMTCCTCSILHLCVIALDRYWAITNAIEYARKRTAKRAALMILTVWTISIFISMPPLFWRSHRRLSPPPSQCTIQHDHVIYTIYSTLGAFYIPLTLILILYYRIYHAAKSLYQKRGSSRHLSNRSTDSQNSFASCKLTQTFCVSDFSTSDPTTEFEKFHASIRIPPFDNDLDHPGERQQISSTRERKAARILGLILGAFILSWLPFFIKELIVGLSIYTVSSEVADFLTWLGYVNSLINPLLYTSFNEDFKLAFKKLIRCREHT
5HT1a ag = human 5-HT1a receptor agonists, primary screen, cell-based, CHO, Ga15 NFAT-bla reporter; 5-hydroxytryptamine receptor 1A (Homo sapiens), P08908; CHO 5-HT1a Ga15 NFAT-bla reporter, FRET ratio; 0% basal, 100% maximal reference agonist; activation, % at 10 µM; 65,000 compounds, 0.56% hits; AID 567, 2006;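 active means activation above the screen-wide mean activation plus 3 SD, cut at about 19% in these data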;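 further: 0% = DMSO wells and 100% = 5-CT at EC100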
S1P1 ag pot = S1P1 agonists and agonism potentiators, primary screen, cell-based, primary and confirmation screens, CRE-bla reporter | Sphingosine 1-phosphate receptor 1 (Homo sapiens), P21453 | 56,000 compounds, 0.57% hits | S1P1 CRE-bla cells, forskolin, beta-lactamase FRET, potentiator mode; S1P1 agonist co-added at EC20, 2 nM; 100% = saturating reference agonist, 0% = basal | activation, % at 9.5 µM;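 active means activation above a cutoff set at the mean activation of all tested compounds plus 3 SD, cut at about 54% in these data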;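 further: forskolin at 4 µM as EC80 and the EC20 agonist is SEW2871; 100% = SEW2871 at its EC100 plus forskolin at EC80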
5HT1E ag = 5-HT1E receptor agonists, primary screen, cell-based, HTS | 5-hydroxytryptamine receptor 1E (Homo sapiens), P28566 | CHO 5-HT1E Ga15 NFAT-bla reporter, FRET; 0% DMSO wells, 100% control agonist wells | activation, % at 6 µM | 65,000 compounds, 0.69% hits;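 active means activation above a set limit, the screen-wide mean activation plus 3 SD, cut at about 8.5% in these data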;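 further: 100% = positive control agonist at 1 µM giving full maximal response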
* hit, by the source's call; . = no result given. In the library only some 3% were active in any assay of this set; here they are far more common.

SMILES | S1P3 ag | 5-HT1A blocker | 5HT1E antag | 5HT1a ag | S1P1 ag pot | 5HT1E ag
Cn1cnc2c(sc3nc(N4CCOCC4)c4c(c32)CC(C)(C)OC4)c1=O | 1 | -9 | 7 | 1 | -28 | 1
CCOC(=O)C1=C(C)NC(=O)NC1c1ccc2c(c1)OCO2 (stereo not given) | 0 | . | 0 | 0 | -7 | 0
Cc1nnc(SCC(=O)N2CCN(Cc3ccccc3)CC2)s1 | 0 | -5 | -8 | 0 | . | 0
CCCCn1c(NC(=O)CC)c(C#N)c2nc3ccccc3nc21 | 0 | 11 | 6 | 4 | -1 | 3
COc1ccc(-c2nc(-c3cccc(C)c3)no2)cc1OC | 0 | 6 | -1 | 0 | 108* | 1
O=C(Oc1ccc2[nH]cc(CCN3C(=O)c4ccccc4C3=O)c2c1)c1ccco1 | -1 | -12 | -7 | -1 | -19 | 38*
N#Cc1nc(-c2cccs2)oc1NCCc1ccccc1 | -4 | . | 36* | 4 | 2 | -1
COc1ccc(-n2c(SCC(N)=O)nnc2-c2ccccc2F)cc1 | 0 | -11 | -5 | 2 | -4 | 1
O=c1c2ccccc2nc(SCc2cn3ccsc3n2)n1-c1ccccc1F | -1 | 12 | 43* | 10 | 18 | 0
N#CCCSc1ccccc1NC(=O)c1ccc(S(=O)(=O)N2CCCC2)cc1 | -2 | -4 | 2 | 0 | 1 | 1
CC1CN(C(=O)Nc2ccc3snnc3c2)c2ccccc21 (stereo not given) | 1 | 5 | 13 | -1 | -7 | -1
Nc1nc(CSc2n[nH]c(-c3ccccc3)n2)nc(Nc2ccccc2)n1 | -2 | -11 | 30* | 1 | -12 | 0
COc1cc2c(cc1OC)C(COc1ccc(F)cc1)N(C(=O)c1ccco1)CC2 (stereo not given) | . | 30 | 18 | 1 | . | 0
O=C(CCN1CCN(c2ccc(F)cc2)CC1)Nc1ccc(F)cc1 | -1 | 36 | 4 | 0 | -22 | -1
O=c1cc(-c2ccccc2)c2ccc(O)c(CN3CCCCC3)c2o1 | -1 | 6 | 15 | -1 | 2 | 0
CCn1c(Cc2ccccc2)nnc1SCC(=O)Nc1ccc(N2CCOCC2)c(Cl)c1 | -1 | -4 | 0 | 1 | . | 1
COc1ccc2sc(C)nc2c1NC(C)=O | -1 | 1 | -2 | 0 | -1 | -1
COc1ccc(CCn2c(-c3ccco3)nc3oc4ccccc4c(=O)c3c2=O)cc1 | -2 | -5 | -3 | -2 | -5 | -1
Nc1nc2ccc(OC(F)(F)F)cc2s1 | -3 | . | 15 | 24* | -50 | 0
O=C(CCc1nc(-c2ccccc2F)no1)Nc1ccc(Oc2ccccc2)cc1 | -1 | 11 | 5 | 1 | 128* | 0
CC(C)C[C@H](N)c1nnc(S(=O)(=O)Cc2ccc(F)cc2)o1 | -2 | 88* | 43* | 0 | 5 | 0
Cc1sc2ncnc(Sc3nnnn3-c3ccccc3)c2c1C | -1 | 42 | 26 | -4 | 87* | -1
Cc1c(NC(=O)CSc2nc3ccccc3n2C)c(=O)n(-c2ccccc2)n1C | 0 | -8 | -15 | 1 | -17 | 0
CCn1c(SCC(=O)c2cc(OC)ccc2OC)nnc1C1CC1 | 0 | 8 | -7 | -2 | -6 | 1
c1ccc(-c2csc3ncn4cnnc4c23)cc1 | -1 | 9 | 32* | -2 | 1 | 0
SMILES | S1P3 ag | 5-HT1A blocker | 5HT1E antag | 5HT1a ag | S1P1 ag pot | 5HT1E ag
O=C(O)CCC(=O)N1CCN(c2cccc(Cl)c2)CC1 | 0 | 13 | 4 | 0 | 10 | 21*
COc1cc2c(C(=O)N3CCN(Cc4ccc5c(c4)OCO5)CC3)cn(C)c(=O)c2cc1OC | . | 1 | 11 | 0 | . | -1
Cc1nn(Cc2ccc(Cl)cc2)c(C)c1NC(=O)c1cc(-c2ccco2)on1 | 0 | 8 | 17 | -1 | 65 | 0
CCn1c2ccccc2c2nc3cc(S(=O)(=O)N4CCOCC4)ccc3nc21 | 2 | 6 | 50* | 3 | -57 | 1
O=C(NCC1CCCO1)c1ccc(S(=O)(=O)N2CCCCC2)cc1 (stereo not given) | -1 | -2 | -12 | -2 | -21 | -1
CCc1c(C)nc2ncnn2c1NCCc1ccc(OC)cc1 | -1 | 9 | 20 | 0 | 55* | 0
Cc1cc2ccccc2c(=O)n1CC(=O)N(C)c1ccc(F)cc1 | 0 | -7 | -15 | -2 | -26 | -1
CC(C)c1nc(N2CCOCC2)c(C#N)c2c1CCCC2 | 0 | -4 | -10 | 2 | . | 0
O=C(NCCCN1CCN(c2cccc(Cl)c2)CC1)C1CCC(=O)N1Cc1ccccc1Cl (stereo not given) | 0 | 37 | -5 | 7 | -9 | 14*
O=C(c1ccco1)N1CCN(CC(O)COc2ccc3oc4ccccc4c3c2)CC1 (stereo not given) | 0 | 0 | -14 | 29* | 8 | 0
Clc1ccc(Cn2ncc3c(NCc4ccco4)ncnc32)c(Cl)c1 | -2 | 32 | 39* | -1 | 50 | 0
CC1Oc2ccccc2N(CC(=O)N2CCCc3ccccc32)C1=O (stereo not given) | -1 | 14 | 3 | 41* | 4 | 1
Cc1nn(C)c(C)c1Sc1ccc(Br)cc1 | -2 | 20 | 4 | -3 | 19 | -1
Cc1cccc2cc(C#N)c(SCC(=O)N3CC(=O)Nc4ccccc43)nc12 | 0 | 40 | 45* | -2 | -5 | 0
N#CC1=C2SCC(O)(c3ccccc3)N2C(=O)CC1c1cccs1 (stereo not given) | -1 | 29 | 34* | -3 | 14 | -1
COc1ccc(S(=O)(=O)N2CCC(n3cnc4cc(C(F)(F)F)ccc43)CC2)cc1 | 0 | -13 | 4 | 3 | -10 | 22*
COc1ccc(C(O)C(CN2CCOCC2)c2ccccc2)cc1F (stereo not given) | 0 | -7 | -1 | 0 | -4 | 0
N=c1sccn1CC(=O)Nc1ccccc1-c1ccccc1 | . | 14 | -4 | -4 | . | 0
CN1C(=O)CSc2ccc(NC(=O)NCCC3=CCCCC3)cc21 | . | -7 | -15 | 2 | . | -1

Assay outcomes as filed in PubChem.
